Screening data (PubChem BioAssay)
STAT3 blocker: IL-6 driven STAT3 reporter inhibitors, primary screen, U3A cells, luciferase, luminescence, MLSCN library; IL-6 STAT3-luciferase reporter; host cell line lacks STAT1; 190,000 tested, 0.89% active; inhibition, % at 5.5 µM;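 active means inhibition above the mean inhibition across all screened compounds plus 3 SD, cut at about 44% in these data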
APP 5'UTR act: activators of APP 5'UTR luciferase reporter, primary screen, SH-SY5Y cells | activation, % at 2 µM | 190,000 tested, 1% active | SH-SY5Y APP 5'UTR luciferase reporter, luminescence; zero percent = DMSO vehicle wells;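 active means activation above a set limit, based on mean plus 3 SD of controls, cut at about 140% in these data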
NF-kB neuron act: activators of NF-kB expression in neurons, primary screen, cell-based, HTS | human neuronal cells, NF-kB reporter expression; hits give high values | fold change at 12.5 µM | 190,000 tested, 1.6% active; in the data active means fold change above about 3.3
STAT3 act: IL-6 driven STAT3 reporter potentiators, primary screen, U3A cells, luciferase, luminescence, MLSCN library; activation (% of control), % at 5.6 µM; AID 871, 2007; IL-6 STAT3-luciferase reporter; 100% = signal with IL-6 EC80 alone; 190,000 tested, 0.91% active;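 active means activation above the screen-wide mean of compound activation plus 3 SD, cut at about 130% in these data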
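Material: STAT3-luciferase reporter U3A cells. Controls: IL-6-treated wells, 100% activation. Read-out: % activation versus median of IL-6-stimulated wells. Probe or stimulus: IL-6 stimulus at 33 ng/mL final. Timing: compound 1 h, then IL-6 6 h at 37 °C. Signal: reporter luminescence signal.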
STAT1 blocker: STAT1 signaling inhibitors, primary screen, cell-based, HTS, luciferase reporter; NIH 3T3 STAT1-luciferase reporter, IFN-gamma, luminescence; inhibition, % at 5.5 µM; 200,000 tested, 0.35% active; AID 920, 2007;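 active means inhibition above a set limit, the mean inhibition across all tested compounds plus 3 SD, cut at about 34% in these data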
STAT1 act: STAT1 signaling activators, primary screen, cell-based, HTS, luciferase reporter; NIH 3T3 STAT1-luciferase reporter, IFN-gamma, luminescence; 100% = IFN-gamma alone, no compound; activation (% of control), % at 5.5 µM; 200,000 tested, 2.6% active;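 active means activation above the screen-wide mean activation plus 3 SD, cut at about 130% in these data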
Numbers stand for hits; – = inactive; · = not tested or not shown. Most compounds without a hit are left out; they make up all but 5.1% or so of the library.

SMILES	STAT3 blocker	APP 5'UTR act	NF-kB neuron act	STAT3 act	STAT1 blocker	STAT1 act
CNC(=S)NNc1nc(C)cc(C)n1	–	–	–	–	–	–
COc1ccc(NC(=O)Cc2c(Sc3ccccc3)c3ccccc3n2C)cc1	–	–	–	–	–	–
CC(C)CC(COCc1cccc(Cl)c1)N1CCN(C(=O)c2ccc(C(F)(F)F)cc2)CCC1=O (configuration not stated)	–	–	–	–	–	–
CC(=O)NC(Cc1ccc(O)cc1)C(=O)NN (configuration not stated)	–	–	–	–	–	–
Cc1cccc(OCC(=O)N2CCC(c3ccccc3)C2)c1 (configuration not stated)	–	–	–	–	–	–
CC(C)SCC(=O)Nc1ncc2c(n1)-c1ccccc1CC2	–	–	–	–	–	–
C/C(=C/C(=O)N1CCc2ccccc21)C(=O)O	–	–	–	–	–	–
COCCNc1nc2sc3c(c2c(=O)n1Cc1ccco1)CCCCC3	–	–	–	–	–	129
O=S(=O)(c1cccc(F)c1)N1CCN(C(=S)NCc2ccccc2)CC1	–	–	–	–	–	–
C=CCNc1nc(-c2ccc(OC)cc2OC)cs1	–	–	3.38	–	–	150.5
CN(CC1CCCO1)S(=O)(=O)c1ccc(C(=O)Nc2nc3cc4c(cc3s2)OCO4)cc1 (configuration not stated)	82.1	–	·	–	–	–
CC(C)=CC(=O)Nc1ccc2c(c1)OCO2	–	–	4.5	–	–	–
O=C(O)c1cnc(-c2ccccc2)nc1Sc1ccccc1Cl	–	–	–	134.6	–	–
Cc1ccc(-c2csc(/C(C#N)=C(\O)CCl)n2)cc1	–	–	–	–	–	140
CNc1ccccc1C(=O)OCC(=O)c1ccccc1	–	–	–	–	–	–
c1ccc(-c2ccc(-c3nc(-c4ccncc4)no3)cc2)cc1	–	177.4	6.83	–	–	135.9
Cc1ccc(NC(=O)CSc2ncc3ccccn23)cc1	–	–	–	–	–	–
Cn1nnnc1SCC(=O)Nc1nc2c(s1)CCCC2	–	–	3.97	–	–	143.0
Cc1cnc(NC(=O)c2cncc(Br)c2)s1	–	181	4	–	–	136
Oc1ccccc1CNc1cnc2ccccc2c1	–	–	3.6	–	–	–
CCOC(=O)c1cnn(-c2nc3c(C)cccc3s2)c1C(F)(F)F	–	–	–	–	–	–
Cc1sc2ncnc(SCC(=O)c3ccc4c(c3)OCCO4)c2c1-c1ccccc1	–	–	–	–	–	–
O=C(CNc1cc(S(=O)(=O)N2CCCC2)ccc1OCC(F)(F)F)Nc1cccc(C(F)(F)F)c1	–	–	–	–	–	–
CC(C(=O)O)c1ccc(N2Cc3ccccc3C2=O)cc1 (configuration not stated)	–	–	6.2	–	–	145
COC(=O)c1ccc(N=NNc2ccccc2)cc1	–	–	–	–	–	146
SMILES	STAT3 blocker	APP 5'UTR act	NF-kB neuron act	STAT3 act	STAT1 blocker	STAT1 act
CC(C)OC(=O)CSc1nc2cc3c(cc2cc1C#N)OCO3	–	–	–	–	–	–
Cc1ccc2nc(NC(=O)/C=C/c3ccc4c(c3)OCO4)sc2c1	–	–	–	–	–	–
CCOc1cc(/C=N/O)ccc1OCc1ccc(C)cc1	–	–	–	–	–	130
CN1OC(COC(=O)c2ccccc2)CC1c1ccccc1 (configuration not stated)	–	–	–	–	–	130
COc1ccc(-c2cn3cc(C(F)(F)F)cc(Cl)c3n2)cc1	–	150	9	161	–	150
CCOC(=O)c1cc2c(s1)-c1ccccc1CC2	–	–	–	174	–	131
Cc1cccc(-n2c(C)cc(C=C3C(=O)c4ccccc4C3=O)c2C)c1	–	–	–	–	–	–
O=C(Nc1ccccc1O)/C(=C\c1ccccc1)NC(=O)c1ccccc1	–	–	–	–	–	–
Cc1nonc1C(=O)N/N=C/c1ccncc1	–	–	–	–	–	140
Cc1cc(C)c2cc(CN(Cc3ccco3)C(=S)NCC3CCCO3)c(=O)[nH]c2c1 (configuration not stated)	–	–	–	–	–	–
Cc1ccc(C)c(NCC(O)c2ccccc2)c1 (configuration not stated)	–	–	–	–	–	–
Cc1nc(-c2ccccn2)sc1C(=O)Nc1ccc(Cl)c(Cl)c1	–	–	–	–	–	–
N#C/C(=C/c1ccc(N2CCCCCC2)o1)c1ccc(Cl)cc1	–	–	3.44	–	–	–
COc1ccc(C/C(C)=N/NC(=S)Nc2ccccc2F)cc1	–	176	–	–	–	–
CC(C)(C)n1cnc2cc(NC(=O)c3cccs3)ccc21	–	–	4	–	–	142
CCc1ccc(NC(=S)NC(=O)CC(C)C)cc1	–	–	–	–	–	129
CN(C(=O)Nc1ccc(Cl)cc1Cl)C1CCCC1	–	–	–	–	–	135
Nc1ccc(N=Nc2ccc(N)cc2)cc1	–	–	3.45	–	–	–
c1ccc(C2CC(c3ccccc3)n3c(nc4ccccc43)N2)cc1 (configuration not stated)	–	–	–	–	–	–
CC12CCCCC1N(O)C(=O)C(=O)N2O (configuration not stated)	–	–	–	–	–	–
CC1CCc2nc(NC(=O)Cc3cccs3)sc2C1 (configuration not stated)	–	–	4.3	–	–	143
COc1ccc(-n2nc(C(=O)NCC(=O)NCc3ccc(F)cc3)c3ccccc3c2=O)c(OC)c1	–	–	–	–	–	–
Fc1ccc(CSc2nc3ccccc3[nH]2)cc1	–	–	4.8	–	–	129
Cc1ccc(-c2noc(CSc3ccccc3)n2)cc1	–	170.0	4.4	–	–	–
CC(=O)c1cn(CC(=O)Nc2c(C)cccc2C)c2ccccc12	–	–	–	–	–	–
SMILES	STAT3 blocker	APP 5'UTR act	NF-kB neuron act	STAT3 act	STAT1 blocker	STAT1 act
CCOC(=O)C1=C(Cc2ccc(Cl)cc2)C(=O)c2ccccc2C1=O	–	–	–	–	–	–
Cc1ccc(S(=O)(=O)CC2CSc3nc(N)cc(=O)n32)cc1 (configuration not stated)	–	–	–	–	–	–
CC(C)C(c1nnnn1Cc1ccc(F)cc1)N1CCN(c2ccc(O)cc2)CC1 (configuration not stated)	–	–	–	–	–	–
CCCn1c2c(c(O)c(C(=O)Nc3ccccc3)c1=O)CCCC2	–	–	–	133	–	–
CC(Cc1ccsc1)NC(=O)CCc1nnc(COc2ccccc2)o1 (configuration not stated)	–	–	–	–	–	–
Cc1ccc(NC(=O)N2CCc3ccccc3C2)cc1	–	–	3.45	–	–	147.7
